Laboratory results from ChEMBL document CHEMBL2413013, “Triplex-forming ability of oligonucleotides containing 1-aryl-1,2,3-triazole nucleobases linked via a two atom-length spacer” (Bioorg Med Chem, 2013).

Assays:
[1] = Binding affinity to hairpin double stranded DNA AT base pair in sodium cacodylate buffer at pH 6.8 assessed as triplex-forming ability measuring melting temperature after by UV melting experiment
How it was run: (§1)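 TFO and hairpin dsDNA target, each strand at 1.89 μM final, in 10 mM sodium cacodylate (pH 6.8) with 100 mM KCl and 50 mM MgCl₂. Annealed in boiling water, then cooled slowly to 5 °C. Melting was followed at 260 nm from 5 to 90 °C at 0.5 °C/min. Tm was taken by the two-point average method, mean of three independent runs.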

[2] = Binding affinity to hairpin double stranded DNA TA base pair in sodium cacodylate buffer at pH 6.8 assessed as triplex-forming ability measuring melting temperature after by UV melting experiment; how it was run: as §1
[3] = Binding affinity to hairpin double stranded DNA CG base pair in sodium cacodylate buffer at pH 6.8 assessed as triplex-forming ability measuring melting temperature after by UV melting experiment; how it was run: as §1
[4] = Binding affinity to hairpin double stranded DNA GC base pair in sodium cacodylate buffer at pH 6.8 assessed as triplex-forming ability measuring melting temperature after by UV melting experiment; how it was run: as §1

Compound | Tm [1] | Tm [2] | Tm [3] | Tm [4]
Cc1cn([C@H]2C[C@H](O[PH](OCCC#N)(OC[C@H]3O[C@@H](n4cc(C)c(=O)[nH]c4=O)C[C@@H]3O[PH](OCCC#N)(OC[C@H]3O[C@@H](n4cc(C)c(=O)[nH]c4=O)C[C@@H]3O[PH](OCCC#N)(OC[C@H]3O[C@@H](n4cc(C)c(=O)[nH]c4=O)C[C@@H]3O[PH](OCCC#N)(OC[C@H]3O[C@@H](n4cc(C)c(=O)[nH]c4=O)C[C@@H]3O[PH](OCCC#N)(OC(C)[C@H]3O[C@@H](n4ccc(N)nc4=O)C[C@@H]3O[PH](OCCC#N)(OC[C@H]3O[C@@H](n4cc(C)c(=O)[nH]c4=O)C[C@@H]3O[PH](OCCC#N)(OC[C@H]3O[C@@H](OCc4cn(-c5cccc(O)c5)nn4)C[C@@H]3OP(=O)(O)OC[C@H]3O[C@@H](n4cc(C)c(=O)[nH]c4=O)C[C@@H]3O[PH](OCCC#N)(OC(C)[C@H]3O[C@@H](n4ccc(N)nc4=O)C[C@@H]3O[PH](OCCC#N)(OC[C@H]3O[C@@H](n4cc(C)c(=O)[nH]c4=O)C[C@@H]3O[PH](OCCC#N)(OC(C)[C@H]3O[C@@H](n4ccc(N)nc4=O)C[C@@H]3O[PH](OCCC#N)(OC[C@H]3O[C@@H](n4cc(C)c(=O)[nH]c4=O)C[C@@H]3O[PH](OCCC#N)(OC(C)[C@H]3O[C@@H](n4ccc(N)nc4=O)C[C@@H]3O[PH](OCCC#N)(OC[C@H]3O[C@@H](n4cc(C)c(=O)[nH]c4=O)C[C@@H]3O)N(C(C)C)C(C)C)N(C(C)C)C(C)C)N(C(C)C)C(C)C)N(C(C)C)C(C)C)N(C(C)C)C(C)C)N(C(C)C)C(C)C)N(C(C)C)C(C)C)N(C(C)C)C(C)C)N(C(C)C)C(C)C)N(C(C)C)C(C)C)N(C(C)C)C(C)C)N(C(C)C)C(C)C)N(C(C)C)C(C)C)[C@@H](CO)O2)c(=O)[nH]c1=O (stereo partly drawn) | 20 °C | 21 °C | 24 °C | 21 °C
CC(=O)N1CCCc2ccc(-n3cc(CC[C@H]4C[C@H](OP(=O)(O)OC[C@H]5O[C@@H](n6cc(C)c(=O)[nH]c6=O)C[C@@H]5O[PH](OCCC#N)(OC(C)[C@H]5O[C@@H](n6ccc(N)nc6=O)C[C@@H]5O[PH](OCCC#N)(OC[C@H]5O[C@@H](n6cc(C)c(=O)[nH]c6=O)C[C@@H]5O[PH](OCCC#N)(OC(C)[C@H]5O[C@@H](n6ccc(N)nc6=O)C[C@@H]5O[PH](OCCC#N)(OC[C@H]5O[C@@H](n6cc(C)c(=O)[nH]c6=O)C[C@@H]5O[PH](OCCC#N)(OC(C)[C@H]5O[C@@H](n6ccc(N)nc6=O)C[C@@H]5O[PH](OCCC#N)(OC[C@H]5O[C@@H](n6cc(C)c(=O)[nH]c6=O)C[C@@H]5O)N(C(C)C)C(C)C)N(C(C)C)C(C)C)N(C(C)C)C(C)C)N(C(C)C)C(C)C)N(C(C)C)C(C)C)N(C(C)C)C(C)C)[C@@H](CO[PH](OCCC#N)(O[C@H]5C[C@H](n6cc(C)c(=O)[nH]c6=O)O[C@@H]5CO[PH](OCCC#N)(O[C@H]5C[C@H](n6ccc(N)nc6=O)O[C@@H]5C(C)O[PH](OCCC#N)(O[C@H]5C[C@H](n6cc(C)c(=O)[nH]c6=O)O[C@@H]5CO[PH](OCCC#N)(O[C@H]5C[C@H](n6cc(C)c(=O)[nH]c6=O)O[C@@H]5CO[PH](OCCC#N)(O[C@H]5C[C@H](n6cc(C)c(=O)[nH]c6=O)O[C@@H]5CO[PH](OCCC#N)(O[C@H]5C[C@H](n6cc(C)c(=O)[nH]c6=O)O[C@@H]5CO[PH](OCCC#N)(O[C@H]5C[C@H](n6cc(C)c(=O)[nH]c6=O)O[C@@H]5CO)N(C(C)C)C(C)C)N(C(C)C)C(C)C)N(C(C)C)C(C)C)N(C(C)C)C(C)C)N(C(C)C)C(C)C)N(C(C)C)C(C)C)N(C(C)C)C(C)C)O4)nn3)cc21 (stereo partly drawn) | 21 °C | 27 °C | 26 °C | 21 °C
